Source: ChEMBL document CHEMBL1134460, “Terminally alkylated polyamine analogues as chemotherapeutic agents” (J Med Chem, 2001)
One block for each molecule: values may come before it.

Legend:
[1] = biological target: T1, Diamine acetyltransferase 1 (Homo sapiens, UniProt P21673); test: Inhibitory activity of compound against SSAT extracted from superinduced H157 cells; assay type: cell-free
How it was run: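 SSAT came from crude extracts of superinduced H157 cells and was assayed at saturating spermidine.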

[2] = biological target: T2, Ornithine decarboxylase (Homo sapiens) (UniProt P11926); test: Inhibition of ornithine decarboxylase (ODC); design: concentration or dose not given beside the values; settings: concentration not given here
T2 sequence (whole entry): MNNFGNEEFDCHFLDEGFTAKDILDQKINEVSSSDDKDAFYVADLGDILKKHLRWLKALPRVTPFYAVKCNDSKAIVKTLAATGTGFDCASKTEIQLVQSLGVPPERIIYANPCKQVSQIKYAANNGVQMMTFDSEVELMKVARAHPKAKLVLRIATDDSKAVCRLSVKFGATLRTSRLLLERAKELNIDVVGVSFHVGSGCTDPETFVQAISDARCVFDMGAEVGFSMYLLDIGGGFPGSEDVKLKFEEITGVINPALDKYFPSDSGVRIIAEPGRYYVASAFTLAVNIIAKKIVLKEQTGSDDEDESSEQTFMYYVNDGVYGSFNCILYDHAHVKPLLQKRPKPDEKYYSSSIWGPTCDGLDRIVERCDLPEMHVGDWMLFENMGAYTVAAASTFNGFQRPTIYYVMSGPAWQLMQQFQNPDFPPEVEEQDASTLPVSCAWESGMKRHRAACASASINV

[3] = system: NCI-H157; test: Effect of exposure of H157 non-SCLC to compound (<10 uM) for 96-h, on natural polyamines and accumulation of the compound; Decrease; assay type: functional, cell-based; settings: Homo sapiens
How it was run: (§1)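 H157 non-SCLC cells were treated with 10 μM analogue. Cellular putrescine, spermidine and spermine, plus the intracellular analogue, were quantified and compared with untreated control cells.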

[4] = system: NCI-H157; test: Activity against H157 non-SCLC cells in culture; assay type: functional, cell-based; settings: Homo sapiens
[5] = biological target: T1, Diamine acetyltransferase 1; test: Effect of 10 uM on spermine/spermidine-N-acetyltransferase (SSAT) induction in non-SCLC cells; assay type: cell-based
How it was run: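 NCI H157 non-small-cell lung tumor cells were exposed to 10 μM analogue. SSAT activity was assayed and expressed as pmol product/mg protein/min, then as fold increase over untreated control cells.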

[6] = biological target: S-adenosylmethionine decarboxylase (Homo sapiens) (UniProt P17707); test: Inhibition of Inhibition of human form of S-adenosyl-methionine decarboxylase enzyme (AdoMet-DC); design: concentration or dose not given beside the values; settings: concentration not given here
[7] = system: NCI-H157; test: Effect of exposure of H157 non-SCLC (<10 uM) for 96-h, and accumulation of compound was determined; assay type: functional, Homo sapiens
[8] = system: NCH82; test: Cytokinetic effects on H82 small-cell lung tumor line (SCLC) after 96-h treatment; assay type: functional, Homo sapiens
[9] = system: NCI-H157; test: (§2) Effect of exposure of H157 non-SCLC to compound (<10 uM) for 96-h, on natural polyamines and accumulation of the compound; No significant change; assay type: functional, cell-based; settings: Homo sapiens
[10] = system: Trypanosoma brucei; test: In vitro growth Inhibitory activity against K243 Strain of Trypanosoma brucei.; assay type: functional, organism-based
How it was run: (§3)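 In vitro growth inhibition was run against T. b. brucei LAB EATRO 110 and T. b. rhodesiense KETRI 243, KETRI 243 As-10-3 and KETRI 269. […] ">100" means no appreciable inhibition up to the highest concentration tested.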

[11] = system: Trypanosoma brucei; test: In vitro growth Inhibitory activity against LAB 110 Strain of Trypanosoma brucei; assay type: functional, organism-based; how it was run: as §3
[12] = Half-life period in liver tissues; assay type: ADME, tissue-based
[13] = system: Trypanosoma brucei; test: in vivo growth inhibition of Trypanosoma brucei was determined; assay type: functional, organism-based
[14] = biological target: T3, Spermine synthase (Homo sapiens, UniProt P52788); test: Inhibitory activity against spermine synthase
T3 sequence (P52788 whole entry): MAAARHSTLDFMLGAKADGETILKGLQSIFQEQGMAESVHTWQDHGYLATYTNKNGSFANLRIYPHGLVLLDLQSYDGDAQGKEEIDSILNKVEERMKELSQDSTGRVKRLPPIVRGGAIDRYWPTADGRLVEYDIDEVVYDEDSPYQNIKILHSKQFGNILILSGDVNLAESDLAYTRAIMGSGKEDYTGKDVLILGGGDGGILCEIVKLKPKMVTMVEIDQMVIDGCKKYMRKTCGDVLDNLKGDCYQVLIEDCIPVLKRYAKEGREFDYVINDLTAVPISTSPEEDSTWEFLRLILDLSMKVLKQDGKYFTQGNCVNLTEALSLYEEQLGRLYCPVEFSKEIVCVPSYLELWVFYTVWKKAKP

[15] = system: NCI-H157; test: as §2; assay type: functional, cell-based; settings: Homo sapiens; how it was run: as §1; remark: listed apart in the source

T1 sequence (P21673 whole entry): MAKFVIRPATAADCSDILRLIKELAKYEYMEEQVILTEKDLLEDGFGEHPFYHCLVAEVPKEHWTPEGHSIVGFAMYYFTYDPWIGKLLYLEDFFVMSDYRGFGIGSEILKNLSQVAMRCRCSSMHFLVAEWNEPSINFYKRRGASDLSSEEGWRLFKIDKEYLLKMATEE

Compound: C#CCNCCCNCCCNCCCNCC
IC50 [1]: 40 µM | inhibition [2]: < 50% | Effect on polyamine pools [3]: Decrease | IC50 [4]: 1.1 µM | Induction [5]: > 500

Compound: CCNCCCNCCCNCCCO
inhibition [6]: < 50% | inhibition [2]: < 50% | Effect on polyamine pools [3]: Decrease | Induction [5]: > 500 | Amount [7]: >20 nM (mg of protein)-1 | Effect [8]: 0

Compound: CCNCCCNCCCCCCCNCCCNCC1CCCCCC1
NC [9]: No significant change | inhibition [6]: < 50% | inhibition [2]: < 50% | Induction [5]: 0 | Amount [7]: <20 nM (mg of protein)-1

Compound: CCNCCCNCCCNCCCNCC1CCC(Br)CC1 (stereo not given)
inhibition [6]: < 50% | inhibition [2]: < 50% | Effect on polyamine pools [3]: Decrease | Induction [5]: < 50 | Amount [7]: >20 nM (mg of protein)-1

Compound: CCNCCCNCCCNCCCNCC1CCCC1
inhibition [6]: > 50% | inhibition [2]: > 50% | Effect on polyamine pools [3]: Decrease | Induction [5]: > 500 | Amount [7]: >20 nM (mg of protein)-1

Compound: N[C@@H]1C=C[C@H](NCCCNCC2CC2)C1
IC50 [10]: > 100 µM | IC50 [11]: > 100 µM

Compound: CCNCCCCNCCCCNCCCCNCC [DIETHYLHOMOSPERMINE]
half-life [12]: 15.4 days

Compound: CCNCCCN[C@@H]1CCC[C@H](N)CC1
IC50 [10]: > 100 µM | IC50 [11]: > 100 µM

Compound: CCNCCCNCCCNCCCNC1CCCCCC1
Effect on polyamine pools [3]: Decrease | Induction [5]: > 500 | Amount [7]: >20 nM (mg of protein)-1

Compound: CCNCCCN[C@H]1C=C[C@@H](N)CCC1
IC50 [10]: > 100 µM | IC50 [11]: > 100 µM

inhibition [2]: < 50% | Induction [5]: > 50
Compound: CCNCCCNCCCNC1CCCCCC1
Effect on polyamine pools [3]: Decrease

Compound: C[S+](C[C@@H]1O[C@H](n2cnc3c(N)ncnc32)[C@@H](O)[C@H]1O)C1C=CC(ON)C1 (stereo not given in full)
IC50 [13]: 0.9 µM

Compound: NCCCNCCCCCC(CCN)SC[C@H]1O[C@@H](n2cnc3c(N)ncnc32)[C@H](O)[C@@H]1O (stereo not given in full)
IC50 [14]: 0.02 µM

Compound: CCNCCCNCCCNCC1CCCCCC1
Effect on polyamine pools [3]: Decrease | Induction [5]: > 500 | Amount [7]: >20 nM (mg of protein)-1

Compound: CCNCCCNCCCNCCCNCC1CCCCC1
inhibition [6]: < 50% | inhibition [2]: < 50% | Effect on polyamine pools [3]: Decrease | Induction [5]: < 50 | Amount [7]: >20 nM (mg of protein)-1

Induction [5]: > 500
Compound: CCNCCCNCCCNCCCN1CCCCCC1
Effect on polyamine pools [3]: Decrease

Compound: CCNCCCCNCCCNCC
inhibition [6]: < 50% | inhibition [2]: > 50% | Effect on polyamine pools [3]: Decrease | Induction [5]: > 50 | Amount [7]: >20 nM (mg of protein)-1

Compound: C(CCCNCCCNCC1CCCCCC1)CCCNCCCNCC1CCCCCC1
NC [9]: No significant change | Induction [5]: 0

Compound: CCNCCCNCCCN1CCCCCC1
Effect on polyamine pools [15]: No significant change | Induction [5]: < 50 | Effect [8]: 0

Compound: CCNCCCNCCCNCCCNCC1CCC1
inhibition [2]: > 50% | Effect on polyamine pools [3]: Decrease | Induction [5]: > 500 | Amount [7]: >20 nM (mg of protein)-1
